According to ChEMBL document CHEMBL1154848, “Cytotoxic 3,4-seco-cycloartane triterpenes from the exudate of Gardenia tubifera” (J Nat Prod, 2010):
Converted amounts (≈) assume the structure as drawn.

Tests used:
BT-474 = test: Cytotoxicity against human BT474 cells after 3 days by MTT assay; format: functional, cell-based; details: BT-474, 72 h
Outline: (§1)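 Cells grown in RPMI-1640 with 25 mM HEPES, 0.25% (w/v) sodium bicarbonate, 5% (v/v) FBS and 100 µg/mL kanamycin. Freshly trypsinized cells were seeded at 5000 per well and given compound from DMSO-diluted stock. After three days, attached cells were MTT-stained, bound dye was solubilized and absorbance read at 540 nm. IC50 = 50% growth inhibition, averaged over at least six independent determinations.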

HepG2 = test: Cytotoxicity against human HepG2 cells after 3 days by MTT assay; format: functional, cell-based; details: HepG2, 72 h; outline: as §1
[1] = Cytotoxicity against human KATO III cells after 3 days by MTT assay; format: functional, cell-based, KATO III cell; details: 72 h; outline: as §1
[2] = Cytotoxicity against human ChaGo cells after 3 days by MTT assay; format: functional, cell-based; details: 72 h; outline: as §1
SW-620 = test: Cytotoxicity against human SW620 cells after 3 days by MTT assay; format: functional, cell-based; details: SW-620, 72 h; outline: as §1

For `C=C1C(=O)O[C@@H]2C[C@@H]3[C@]4(CC[C@]5(C)[C@@H]([C@H](C)Cc6cc(C)co6)CC[C@@]35C)C[C@]4(CCC(=O)OC)[C@H]12` [GARDENOIN B], the IC50 (BT-474) was > 5 µg/mL, the IC50 (HepG2) was > 5 µg/mL and the IC50 [1] was > 5 µg/mL. The IC50 [2] was > 5 µg/mL and the IC50 (SW-620) was > 5 µg/mL.
In the case of `C=C(CO)[C@@H]1CC[C@@H]2[C@]3(CC[C@]4(C)[C@@H]([C@H](C)CC=CC(C)(C)O)CC[C@@]24C)C[C@]13CCC(=O)O`, the IC50 (BT-474) is reported as > 5 µg/mL, the IC50 (HepG2) is reported as > 5 µg/mL and the IC50 [1] is reported as > 5 µg/mL. The IC50 [2] was > 5 µg/mL and the IC50 (SW-620) was > 5 µg/mL.
With `C=C1C(=O)O[C@@H]2[C@H](O)[C@@H]3[C@]4(CC[C@]5(C)[C@@H]([C@H](C)Cc6cc(C)co6)CC[C@@]35C)C[C@]4(CCC(=O)OC)[C@H]12` [GARDENOIN C] the IC50 (BT-474) was > 5 µg/mL, the IC50 (HepG2) was 2.8 µg/mL (≈ 5.48 µM) and the IC50 [1] was > 5 µg/mL. For the same compound, the IC50 [2] was 4.4 µg/mL (≈ 8.62 µM) and the IC50 (SW-620) was 2.5 µg/mL (≈ 4.9 µM).
For `C=C1C(=O)O[C@@H]2C[C@@H]3[C@]4(CC[C@]5(C)[C@@H]([C@H](C)Cc6cc(C)co6)CC[C@@]35C)C[C@]4(CCC(=O)O)[C@H]12` [GARDENOIN A], the IC50 (BT-474) was > 5 µg/mL, the IC50 (HepG2) was 4.5 µg/mL (≈ 9.36 µM) and the IC50 [1] was > 5 µg/mL. For the same compound, the IC50 [2] was 1.6 µg/mL (≈ 3.33 µM) and the IC50 (SW-620) was > 5 µg/mL.
